Assay results gathered from unrelated publications.
Each line is one published result; the experiments were not run side by side. Values after ≈ are worked out from the molar mass of the structure shown.

COc1c2c(cc3c1OCO3)[C@]13C=C[C@H](OC)C[C@@H]1[N@](C2)C[C@H]3OC(=O)c1ccc2ccccc2c1
IC50 (MOLT-4; cell growth or viability, WST-1): > 10 µM

CN(C(=O)/C=C/c1ccoc1)[C@@H]1CC[C@@]2(O)[C@H]3Cc4ccc(O)c5c4[C@@]2(CCN3CC2CC2)[C@H]1O5
ED50 (thermal pain; mouse; subcutaneous): 0.046 mg/kg

CCC1(c2ccc(N)cc2)CCC(=O)NC1=O (stereo not shown)
IC50 (DU-145; cell growth or viability, CCK-8; 48 h): > 50 µM

COCCOCOc1cc(OCc2cc(F)cc(F)c2)c(C(=O)/C=C/c2ccc(C(=O)O)cc2)cc1C12CC3CC(CC(C3)C1)C2
IC50 (Jurkat; cell growth or viability, ATP luminescence; 24 h): 0.93 µM

Cn1cnc(Cn2c(=O)[nH]/c(=N\c3cc4cn(C)nc4cc3Cl)n(Cc3cc(F)c(F)cc3F)c2=O)n1
EC50 (Alphacoronavirus 1; viral replication, inhibitor, qPCR; CRFK): ~50 µM

COC(=O)c1cc(-c2cccc(NC(=O)Nc3cccc(Cl)c3)c2)on1
MIC (Mycobacteroides abscessus; microbial growth, broth dilution; ATCC19977; 48 h): > 64 µg/mL

O=C(O)c1cn(C2CC2)c2cc(N3CCNCC3)c(F)cc2c1=O
inhibition zone (Mycolicibacterium vaccae; microbial growth; IMET10670; 5 µg/mL): 41 mm

N.N.[Cl][Pt][Cl]
IC50 (PLC; cell growth or viability; 24 h): 63.9 µM

COC(=O)c1cc(-c2cccc(NC(=S)Nc3ccc(C#N)cc3)c2)on1
MIC (Mycobacteroides abscessus; microbial growth, broth dilution; ATCC19977; 48 h): > 64 µg/mL

[H]/N=C(/N)N[C@H]1[C@H](O)[C@@H](O)[C@H](O[C@@H]2O[C@@H](C)[C@](O)(C=O)[C@H]2O[C@@H]2O[C@@H](CO)[C@H](O)[C@@H](O)[C@@H]2NC)[C@@H](N/C(N)=N\[H])[C@@H]1O
MIC (Mycobacteroides abscessus; microbial growth; ATCC19977): 50 µg/mL (≈ 86 µM)

COC(=O)c1cc(-c2cccc(NC(=O)Nc3ccc(Cl)cc3Cl)c2)on1
MIC (Mycobacteroides abscessus; microbial growth, broth dilution; ATCC19977; 48 h): > 64 µg/mL

COCCOCOc1cc(O)c(-c2cc(-c3ccc(C(=O)O)cc3)n(-c3ccccc3)n2)cc1C12CC3CC(CC(C3)C1)C2
IC50 (Jurkat; cell growth or viability, ATP luminescence; 24 h): 2.54 µM

CO[C@H]1/C=C/O[C@@]2(C)Oc3c(C)c(O)c4c(O)c(c(/C=N/N5CCN(C)CC5)c(O)c4c3C2=O)NC(=O)/C(C)=C\C=C\[C@H](C)[C@H](O)[C@@H](C)[C@@H](O)[C@@H](C)[C@H](OC(C)=O)[C@@H]1C
MIC (Mycobacteroides abscessus; microbial growth; ATCC19977): 25 to 100 µg/mL (≈ 30.4 to 122 µM)
